Columns and labels:
[1] = target: Mitogen-activated protein kinase kinase kinase kinase 4 (Homo sapiens) (UniProt O95819); experiment: Inhibition of MAP4K4 at 1 uM
Outline: (§1)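 Single-concentration screen on the Ambit KINOMEscan platform, run against a panel of 250–400 kinases. Per-kinase inhibition was also summarized as S(90), the fraction of kinases inhibited by more than 90%.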

[2] = target: T1, Serine/threonine-protein kinase Chk1 (Homo sapiens) (UniProt O14757); experiment: Inhibition of CHEK1 at 1 uM
T1 sequence (whole entry): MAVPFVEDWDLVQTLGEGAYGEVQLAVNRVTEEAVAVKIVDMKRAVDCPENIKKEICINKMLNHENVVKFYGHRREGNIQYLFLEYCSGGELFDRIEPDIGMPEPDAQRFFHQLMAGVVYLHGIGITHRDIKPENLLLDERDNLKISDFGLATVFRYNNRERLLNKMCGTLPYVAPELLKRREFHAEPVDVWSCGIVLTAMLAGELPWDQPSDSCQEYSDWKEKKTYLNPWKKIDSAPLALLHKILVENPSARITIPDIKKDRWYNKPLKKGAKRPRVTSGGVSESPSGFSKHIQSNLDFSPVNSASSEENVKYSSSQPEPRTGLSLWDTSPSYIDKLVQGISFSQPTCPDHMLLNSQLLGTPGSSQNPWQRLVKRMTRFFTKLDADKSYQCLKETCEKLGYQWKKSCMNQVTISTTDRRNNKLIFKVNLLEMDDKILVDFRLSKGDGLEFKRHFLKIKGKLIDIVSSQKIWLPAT

[3] = target: T2, Phosphatidylinositol 5-phosphate 4-kinase type-2 beta (Homo sapiens) (UniProt P78356); experiment: Inhibition of PIP5K2B at 1 uM
T2 sequence (whole entry): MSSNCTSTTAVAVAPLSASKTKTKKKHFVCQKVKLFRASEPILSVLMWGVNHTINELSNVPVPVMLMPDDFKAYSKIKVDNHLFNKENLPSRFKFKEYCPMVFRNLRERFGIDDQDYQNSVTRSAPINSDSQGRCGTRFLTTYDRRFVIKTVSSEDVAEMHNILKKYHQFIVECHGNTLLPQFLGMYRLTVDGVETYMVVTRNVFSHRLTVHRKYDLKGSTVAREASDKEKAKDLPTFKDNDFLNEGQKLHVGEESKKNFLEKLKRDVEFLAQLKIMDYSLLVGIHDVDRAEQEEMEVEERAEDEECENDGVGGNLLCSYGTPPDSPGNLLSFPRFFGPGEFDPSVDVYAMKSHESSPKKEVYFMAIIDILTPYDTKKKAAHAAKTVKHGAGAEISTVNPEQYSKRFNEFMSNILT

[4] = target: Glycogen synthase kinase-3 beta (Homo sapiens) (UniProt P49841); experiment: Inhibition of GSK3B at 1 uM; outline: as §1
Glycogen synthase kinase-3 beta (Homo sapiens), sequence (P49841 whole entry, looked up): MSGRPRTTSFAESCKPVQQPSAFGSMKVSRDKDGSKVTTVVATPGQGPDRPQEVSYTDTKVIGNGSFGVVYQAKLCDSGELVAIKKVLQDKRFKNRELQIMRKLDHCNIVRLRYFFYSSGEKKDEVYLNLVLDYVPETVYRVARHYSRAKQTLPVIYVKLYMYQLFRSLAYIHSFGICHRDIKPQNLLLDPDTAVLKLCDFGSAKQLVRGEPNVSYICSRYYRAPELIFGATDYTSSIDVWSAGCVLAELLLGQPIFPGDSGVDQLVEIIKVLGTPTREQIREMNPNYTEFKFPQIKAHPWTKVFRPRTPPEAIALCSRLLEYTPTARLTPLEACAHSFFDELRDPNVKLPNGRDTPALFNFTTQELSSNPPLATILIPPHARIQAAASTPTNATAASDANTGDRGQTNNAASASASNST

[5] = target: T3, Ephrin type-A receptor 8 (Homo sapiens) (UniProt P29322); experiment: Inhibition of EPHA8 at 1 uM
T3 sequence (whole entry): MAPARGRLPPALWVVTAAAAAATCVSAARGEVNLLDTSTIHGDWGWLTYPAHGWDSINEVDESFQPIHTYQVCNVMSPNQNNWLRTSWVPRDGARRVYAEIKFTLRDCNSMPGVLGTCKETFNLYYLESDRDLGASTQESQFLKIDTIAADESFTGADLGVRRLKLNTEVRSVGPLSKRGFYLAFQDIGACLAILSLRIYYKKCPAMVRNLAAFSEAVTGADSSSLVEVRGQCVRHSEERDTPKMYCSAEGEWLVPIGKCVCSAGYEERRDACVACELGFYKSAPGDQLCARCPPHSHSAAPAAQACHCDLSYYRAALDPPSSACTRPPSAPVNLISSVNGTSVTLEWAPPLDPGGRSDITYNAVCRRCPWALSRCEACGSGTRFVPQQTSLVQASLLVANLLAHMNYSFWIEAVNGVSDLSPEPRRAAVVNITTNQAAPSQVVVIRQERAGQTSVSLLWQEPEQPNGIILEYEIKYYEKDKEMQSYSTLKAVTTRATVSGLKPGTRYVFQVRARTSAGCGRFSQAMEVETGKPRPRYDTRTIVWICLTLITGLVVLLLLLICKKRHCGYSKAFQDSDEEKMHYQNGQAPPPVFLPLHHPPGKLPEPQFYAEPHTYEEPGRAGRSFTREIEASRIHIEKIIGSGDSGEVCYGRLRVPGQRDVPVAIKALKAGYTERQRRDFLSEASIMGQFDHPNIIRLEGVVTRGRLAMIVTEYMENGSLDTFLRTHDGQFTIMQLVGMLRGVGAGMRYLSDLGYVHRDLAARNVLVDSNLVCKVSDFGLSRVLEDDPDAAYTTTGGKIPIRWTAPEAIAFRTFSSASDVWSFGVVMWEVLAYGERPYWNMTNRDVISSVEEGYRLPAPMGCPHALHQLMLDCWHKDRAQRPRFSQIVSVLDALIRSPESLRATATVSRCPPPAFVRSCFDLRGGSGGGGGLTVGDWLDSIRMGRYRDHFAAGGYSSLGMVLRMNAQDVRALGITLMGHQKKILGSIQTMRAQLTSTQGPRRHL
Outline: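 Single-concentration screen using Ambit Bioscience KINOMEscan technology across a panel of 250–400 kinases. Per-kinase inhibition from this screen was summarized as S(90), the fraction of kinases inhibited by more than 90%.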

[6] = target: Rho-associated protein kinase 1 (Homo sapiens) (UniProt Q13464); experiment: Inhibition of ROCK1 at 1 uM
Rho-associated protein kinase 1 (Homo sapiens), sequence (Q13464 2-1354 limits assumed): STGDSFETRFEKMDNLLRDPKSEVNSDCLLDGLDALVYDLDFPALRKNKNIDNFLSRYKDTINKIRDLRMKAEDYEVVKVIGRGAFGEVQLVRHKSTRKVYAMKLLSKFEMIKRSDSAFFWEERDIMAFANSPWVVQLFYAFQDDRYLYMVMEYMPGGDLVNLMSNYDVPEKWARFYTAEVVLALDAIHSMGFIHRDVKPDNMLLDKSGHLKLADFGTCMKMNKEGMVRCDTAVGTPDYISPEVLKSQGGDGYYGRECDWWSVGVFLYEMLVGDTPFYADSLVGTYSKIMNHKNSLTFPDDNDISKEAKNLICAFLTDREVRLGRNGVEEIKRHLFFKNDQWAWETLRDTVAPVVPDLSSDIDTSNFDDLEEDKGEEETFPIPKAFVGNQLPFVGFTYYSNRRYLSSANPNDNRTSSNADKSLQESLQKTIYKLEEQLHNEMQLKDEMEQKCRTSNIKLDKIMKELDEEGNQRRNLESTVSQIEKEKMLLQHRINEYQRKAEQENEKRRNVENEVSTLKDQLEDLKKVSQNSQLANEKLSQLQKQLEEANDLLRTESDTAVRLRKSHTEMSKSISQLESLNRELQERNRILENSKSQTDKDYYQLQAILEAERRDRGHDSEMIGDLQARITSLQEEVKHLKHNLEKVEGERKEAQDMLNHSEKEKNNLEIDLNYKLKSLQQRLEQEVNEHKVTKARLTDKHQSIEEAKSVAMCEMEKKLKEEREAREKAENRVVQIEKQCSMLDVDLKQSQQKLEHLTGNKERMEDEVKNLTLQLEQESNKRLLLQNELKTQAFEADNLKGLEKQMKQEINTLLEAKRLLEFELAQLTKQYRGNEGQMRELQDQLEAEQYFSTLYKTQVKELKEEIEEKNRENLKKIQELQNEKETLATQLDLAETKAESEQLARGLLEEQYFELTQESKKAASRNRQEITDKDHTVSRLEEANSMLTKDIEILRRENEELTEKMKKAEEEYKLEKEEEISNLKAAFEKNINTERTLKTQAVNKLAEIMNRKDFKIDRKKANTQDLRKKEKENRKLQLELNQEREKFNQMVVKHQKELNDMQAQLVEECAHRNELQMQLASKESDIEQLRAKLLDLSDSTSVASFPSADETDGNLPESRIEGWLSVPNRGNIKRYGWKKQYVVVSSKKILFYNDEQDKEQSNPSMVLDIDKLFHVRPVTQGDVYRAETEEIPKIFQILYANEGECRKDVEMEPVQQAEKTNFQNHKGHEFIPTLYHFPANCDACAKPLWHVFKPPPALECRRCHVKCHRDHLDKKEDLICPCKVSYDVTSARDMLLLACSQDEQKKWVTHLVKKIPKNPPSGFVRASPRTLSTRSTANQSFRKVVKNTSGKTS

[7] = target: Tyrosine-protein kinase ABL2 (Homo sapiens) (UniProt P42684); experiment: Inhibition of ABL2 at 1 uM
Tyrosine-protein kinase ABL2 (Homo sapiens), sequence (P42684 whole entry): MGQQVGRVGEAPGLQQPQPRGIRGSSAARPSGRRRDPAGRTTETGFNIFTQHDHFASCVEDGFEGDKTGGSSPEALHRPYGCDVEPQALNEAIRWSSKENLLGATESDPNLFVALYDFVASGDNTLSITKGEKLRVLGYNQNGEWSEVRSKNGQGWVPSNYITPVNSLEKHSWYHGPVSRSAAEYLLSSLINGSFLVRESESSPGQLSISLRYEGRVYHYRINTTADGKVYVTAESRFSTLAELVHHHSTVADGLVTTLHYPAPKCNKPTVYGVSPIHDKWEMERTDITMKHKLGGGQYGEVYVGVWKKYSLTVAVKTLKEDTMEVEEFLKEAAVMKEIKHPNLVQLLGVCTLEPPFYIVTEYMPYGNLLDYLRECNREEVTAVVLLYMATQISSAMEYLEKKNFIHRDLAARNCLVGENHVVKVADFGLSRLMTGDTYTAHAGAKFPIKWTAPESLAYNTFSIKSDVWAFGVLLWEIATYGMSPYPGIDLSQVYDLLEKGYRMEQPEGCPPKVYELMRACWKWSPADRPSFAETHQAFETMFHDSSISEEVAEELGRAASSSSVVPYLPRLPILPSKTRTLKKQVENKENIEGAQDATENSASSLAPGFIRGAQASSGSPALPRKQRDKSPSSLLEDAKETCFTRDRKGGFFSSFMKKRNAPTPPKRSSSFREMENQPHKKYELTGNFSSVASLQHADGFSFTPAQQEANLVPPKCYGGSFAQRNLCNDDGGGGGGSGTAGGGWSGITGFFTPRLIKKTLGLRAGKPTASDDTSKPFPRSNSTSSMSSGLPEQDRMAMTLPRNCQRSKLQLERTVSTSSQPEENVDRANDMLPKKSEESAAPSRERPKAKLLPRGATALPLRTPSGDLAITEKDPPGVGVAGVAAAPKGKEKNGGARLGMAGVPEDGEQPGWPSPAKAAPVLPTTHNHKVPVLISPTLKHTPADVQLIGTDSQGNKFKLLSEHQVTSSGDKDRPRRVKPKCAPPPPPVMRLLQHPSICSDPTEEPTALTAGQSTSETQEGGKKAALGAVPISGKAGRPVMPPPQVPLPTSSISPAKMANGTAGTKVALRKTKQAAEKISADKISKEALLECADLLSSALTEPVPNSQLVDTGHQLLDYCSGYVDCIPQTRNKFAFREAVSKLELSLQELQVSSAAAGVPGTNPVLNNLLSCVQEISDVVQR
Outline: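 Ambit KINOMEscan screen at a single concentration across a 250–400 kinase panel, recorded as percent inhibition. Selectivity was expressed as S(90), the fraction of kinases inhibited >90%.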

[8] = target: Tyrosine-protein kinase Lyn (Homo sapiens) (UniProt P07948); experiment: Inhibition of LYN at 1 uM; outline: as §1
Tyrosine-protein kinase Lyn (Homo sapiens), sequence (P07948 2-512 limits assumed): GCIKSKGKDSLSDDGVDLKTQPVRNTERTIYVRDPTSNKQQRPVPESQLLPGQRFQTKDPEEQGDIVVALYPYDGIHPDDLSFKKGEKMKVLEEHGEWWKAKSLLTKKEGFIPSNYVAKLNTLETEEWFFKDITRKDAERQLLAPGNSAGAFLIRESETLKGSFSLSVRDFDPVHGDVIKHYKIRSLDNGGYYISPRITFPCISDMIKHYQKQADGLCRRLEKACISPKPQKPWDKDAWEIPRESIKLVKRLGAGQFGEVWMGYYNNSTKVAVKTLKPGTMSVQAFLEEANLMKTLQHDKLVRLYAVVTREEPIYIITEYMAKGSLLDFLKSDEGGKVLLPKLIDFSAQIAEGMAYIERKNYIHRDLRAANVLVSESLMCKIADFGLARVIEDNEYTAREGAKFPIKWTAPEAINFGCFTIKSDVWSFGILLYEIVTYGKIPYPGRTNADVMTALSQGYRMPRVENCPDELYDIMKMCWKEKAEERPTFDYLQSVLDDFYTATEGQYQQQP

[9] = target: T4, Serine/threonine-protein kinase RIO3 (Homo sapiens) (UniProt O14730); experiment: Inhibition of RIOK3 at 1 uM
T4 sequence (whole entry): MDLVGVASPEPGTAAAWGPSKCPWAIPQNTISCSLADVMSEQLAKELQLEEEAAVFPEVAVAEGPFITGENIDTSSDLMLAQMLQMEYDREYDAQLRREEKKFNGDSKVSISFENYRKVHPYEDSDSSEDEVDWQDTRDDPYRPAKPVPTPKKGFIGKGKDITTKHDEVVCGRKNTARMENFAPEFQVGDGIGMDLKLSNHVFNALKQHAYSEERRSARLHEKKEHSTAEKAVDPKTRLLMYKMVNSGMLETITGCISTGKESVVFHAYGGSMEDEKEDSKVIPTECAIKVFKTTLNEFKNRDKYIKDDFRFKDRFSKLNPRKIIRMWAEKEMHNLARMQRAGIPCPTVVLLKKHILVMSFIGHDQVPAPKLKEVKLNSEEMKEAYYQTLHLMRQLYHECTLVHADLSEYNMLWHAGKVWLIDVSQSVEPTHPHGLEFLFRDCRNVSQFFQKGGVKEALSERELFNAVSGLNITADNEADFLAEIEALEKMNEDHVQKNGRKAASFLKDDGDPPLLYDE

[10] = target: Cyclin-dependent kinase 3 (Homo sapiens) (UniProt Q00526); experiment: Inhibition of CDK3 at 1 uM
Cyclin-dependent kinase 3 (Homo sapiens), sequence (Q00526 whole entry, looked up): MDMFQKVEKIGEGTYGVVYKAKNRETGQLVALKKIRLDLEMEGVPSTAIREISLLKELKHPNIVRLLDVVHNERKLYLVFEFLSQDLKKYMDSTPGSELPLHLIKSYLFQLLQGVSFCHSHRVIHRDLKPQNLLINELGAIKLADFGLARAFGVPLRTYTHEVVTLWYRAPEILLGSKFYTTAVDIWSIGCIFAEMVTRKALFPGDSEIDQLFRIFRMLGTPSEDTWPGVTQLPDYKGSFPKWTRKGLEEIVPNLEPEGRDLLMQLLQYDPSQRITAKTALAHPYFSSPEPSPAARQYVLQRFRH

Mitogen-activated protein kinase kinase kinase kinase 4 (Homo sapiens), sequence (O95819 2-1239 limits assumed): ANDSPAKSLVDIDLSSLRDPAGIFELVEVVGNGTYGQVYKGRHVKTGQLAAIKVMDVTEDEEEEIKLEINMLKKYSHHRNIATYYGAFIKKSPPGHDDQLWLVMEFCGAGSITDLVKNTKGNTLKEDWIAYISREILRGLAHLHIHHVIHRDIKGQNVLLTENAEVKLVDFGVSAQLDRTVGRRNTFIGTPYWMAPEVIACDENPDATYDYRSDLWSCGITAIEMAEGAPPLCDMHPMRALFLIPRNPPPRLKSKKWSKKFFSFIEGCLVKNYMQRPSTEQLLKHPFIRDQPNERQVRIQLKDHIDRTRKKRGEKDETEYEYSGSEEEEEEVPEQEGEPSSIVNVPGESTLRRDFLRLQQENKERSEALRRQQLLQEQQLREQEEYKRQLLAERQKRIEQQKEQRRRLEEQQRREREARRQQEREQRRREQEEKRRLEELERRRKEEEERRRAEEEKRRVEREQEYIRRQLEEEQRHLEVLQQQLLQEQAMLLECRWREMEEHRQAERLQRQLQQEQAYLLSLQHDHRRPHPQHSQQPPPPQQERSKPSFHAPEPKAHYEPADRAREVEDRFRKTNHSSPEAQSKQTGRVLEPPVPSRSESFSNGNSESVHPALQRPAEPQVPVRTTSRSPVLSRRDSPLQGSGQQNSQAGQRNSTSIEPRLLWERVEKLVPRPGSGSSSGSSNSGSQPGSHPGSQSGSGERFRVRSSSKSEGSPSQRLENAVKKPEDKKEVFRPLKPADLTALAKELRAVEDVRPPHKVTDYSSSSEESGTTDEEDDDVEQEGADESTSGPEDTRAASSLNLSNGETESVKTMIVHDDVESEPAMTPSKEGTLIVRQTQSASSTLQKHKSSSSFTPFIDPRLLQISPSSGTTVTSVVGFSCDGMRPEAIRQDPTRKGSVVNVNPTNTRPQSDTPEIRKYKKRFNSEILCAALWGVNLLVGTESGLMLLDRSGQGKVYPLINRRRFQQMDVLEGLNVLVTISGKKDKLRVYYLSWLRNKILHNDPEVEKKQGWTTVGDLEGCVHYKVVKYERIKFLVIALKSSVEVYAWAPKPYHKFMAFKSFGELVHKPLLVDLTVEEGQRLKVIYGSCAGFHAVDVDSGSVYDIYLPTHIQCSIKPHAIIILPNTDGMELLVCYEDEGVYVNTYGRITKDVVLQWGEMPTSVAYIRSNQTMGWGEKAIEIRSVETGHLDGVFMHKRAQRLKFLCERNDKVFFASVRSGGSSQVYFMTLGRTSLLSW

inhibition [1] [%]	inhibition [2] [%]	inhibition [3] [%]	inhibition [4] [%]	inhibition [5] [%]	inhibition [6] [%]	inhibition [7] [%]	inhibition [8] [%]	inhibition [9] [%]	inhibition [10] [%]	Compound
< 50	< 50	< 50	< 50	< 50	< 50	< 50	< 50	< 50	< 50	CN1CCN(c2ccc(-c3cnc4c(c3)N(Cc3cc(Cl)ccc3C(F)(F)F)CCN4)cn2)CC1
< 50	< 50	< 50	< 50	< 50	< 50	< 50	< 50	< 50	< 50	FC(F)(F)c1ccc(Cl)cc1CN1CCNc2ncc(-c3ccnc(N4CCNCC4)c3)cc21
76	< 50	< 50	< 50	< 50	< 50	83	< 50	< 50	< 50	CN1CCN(c2ccc(-c3cnc4c(c3)N(Cc3c(F)ccc(F)c3Cl)CCN4)cn2)CC1
< 50		< 50	< 50	< 50		< 50	< 50	< 50		O=C(c1ccc(-c2cnc3c(c2)N(Cc2cc(Cl)ccc2C(F)(F)F)CCN3)cc1)N1CCCCC1

The next lines start with the molecule.

Compound	inhibition [1] [%]	inhibition [2] [%]	inhibition [3] [%]	inhibition [4] [%]	inhibition [5] [%]	inhibition [6] [%]	inhibition [7] [%]	inhibition [8] [%]	inhibition [9] [%]	inhibition [10] [%]
O=C(O)c1ccc(-c2cnc3c(c2)N(Cc2cc(Cl)ccc2C(F)(F)F)CCN3)cc1	< 50		< 50	< 50	< 50		< 50	< 50	< 50	
O=C(c1ccc(-c2cnc3c(c2)N(Cc2cc(Cl)ccc2C(F)(F)F)CCN3)cc1)N1CCC(N2CCCC2)CC1	< 50		< 50	< 50	< 50		75.9	< 50	< 50	
COC1CCN(C(=O)c2ccc(-c3cnc4c(c3)N(Cc3cc(Cl)ccc3C(F)(F)F)CCN4)cc2)CC1	< 50		< 50	< 50	< 50		< 50	< 50	< 50	
CC(=O)N1CCN(c2cc(-c3cnc4c(c3)N(Cc3cc(Cl)ccc3C(F)(F)F)CCN4)ccn2)CC1	< 50	< 50	< 50	< 50	< 50	< 50	< 50	< 50	< 50	< 50
CN1CCN(c2ccc(-c3cnc4c(c3)N(Cc3cc(F)ccc3F)CCN4)cn2)CC1	< 50	< 50	< 50	< 50	< 50	< 50	< 50	< 50	< 50	< 50
CN1CCN(c2ccc(-c3cnc4c(c3)N(Cc3cc(Cl)ccc3Cl)CCN4)cn2)CC1	< 50	< 50	< 50	< 50	< 50	< 50	< 50	< 50	< 50	< 50

Reference: ChEMBL document CHEMBL1165965, “Synthesis and structure-activity relationships of 1,2,3,4-tetrahydropyrido[2,3-b]pyrazines as potent and selective inhibitors of the anaplastic lymphoma kinase” (Bioorg Med Chem, 2010)
